Measured values: ChEMBL document CHEMBL3627703, “Synthetic, structural mimetics of the β-hairpin flap of HIV-1 protease inhibit enzyme function” (Bioorg Med Chem, 2015)
The source made the active and inactive calls. The rule behind the calls is not given here.

What was measured:
Protease = Protease (Human immunodeficiency virus 1, UniProt Q9YQ12); test: Inhibition of recombinant HIV-1 protease expressed in Escherichia coli using Arg-Glu (EDANS)-Ser-Gln-Asn-Tyr-Pro-Ile-Val-Gln Lys(DABCYL)-Arg as substrate by spectrofluorometric analysis
How it was run: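 Recombinant HIV-1 PR refolded from E. coli inclusion bodies, active concentration set by active-site titration, final 30–40 nM. Assay at 25 °C in 10 mM sodium acetate, 1 M NaCl, 2% DMSO, pH 5.0. Fluorogenic substrate at 16.7 μM, inhibitor 0–200 μM (20 mM DMSO stocks). Hydrolysis followed at excitation 340 / emission 490 nm. Ki from fitting to tight-binding competitive inhibition equations.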

MT4 [1] = test: Cytotoxicity against human MT4 cells assessed as viable cells at 50 uM after 3 days by tryptan blue dye assay; format: cell-based; settings: mt4, 72 h
How it was run: (§1)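 MT-4 cells seeded at 2 × 10⁵ cells/ml in RPMI with 10% heat-inactivated FBS, carrying carrier alone or inhibitor at 10, 50 or 100 μM (0.25% DMSO final), 37 °C, 5% CO₂. Viable cells counted by trypan blue exclusion after three days; triplicate.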

MT4 [2] = test: Cytotoxicity against human MT4 cells assessed as viable cells at 100 uM after 3 days by tryptan blue dye assay; format: cell-based; settings: mt4, 72 h; how it was run: as §1
[3] = test system: Human immunodeficiency virus 1; test: Antiviral activity against HIV-1 infected in human TZM-bl cells assessed as inhibition of viral replication at 50 to 100 uM by luciferase reporter assay; format: functional, organism-based

Protease, sequence (Q9YQ12 whole entry): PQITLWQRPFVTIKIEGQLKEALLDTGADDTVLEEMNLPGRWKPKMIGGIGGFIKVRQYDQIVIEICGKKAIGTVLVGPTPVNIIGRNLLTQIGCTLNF

| SMILES | Ki (Protease) | other results |
| --- | --- | --- |
| CC1=N[C@H](CC(C)C)C(=O)N(CC(C)C)c2cc(C(=O)OC(C)(C)C)ccc21 | 89 µM | – |
| CC1=N[C@H](CC(C)C)C(=O)N(Cc2ccncc2)c2cc(C(=O)OC(C)(C)C)ccc21 | > 200 µM | – |
| CC1=N[C@H](CC(C)C)C(=O)N(CC(=O)N2CCN(C(=O)OCc3ccccc3)CC2)c2cc(C(=O)OC(C)(C)C)ccc21 | > 200 µM | – |
| CC1=N[C@H](CC(C)C)C(=O)N(CC(=O)N2CCN(C(=O)OCC3c4ccccc4-c4ccccc43)CC2)c2cc(C(=O)OC(C)(C)C)ccc21 | > 200 µM | – |
| CC1=N[C@H](CC(C)C)C(=O)N(CC(=O)N2CCN(C(=O)OC(C)(C)C)CC2)c2cc(C(=O)OC(C)(C)C)ccc21 | 143 µM | – |
| CC1=N[C@@H](CC(C)C)C(=O)N(Cc2ccc(C3CCCCC3)cc2)c2cc(C(=O)OC(C)(C)C)ccc21 | 76 µM | – |
| CCCCCCNC(=O)CN1C(=O)[C@@H](CC(C)C)N=C(C)c2ccc(C(=O)O)cc21 | 75 µM | – |
| CC1=N[C@H](CC(C)C)C(=O)N(CC(=O)OC(C)(C)C)c2cc(C(=O)OC(C)(C)C)ccc21 | 119 µM | – |
| CC1=N[C@@H](CC(C)C)C(=O)Nc2cc(C(=O)O)ccc21 | > 200 µM | – |
| CCC(C)[C@@H]1N=C(C)c2ccc(C(=O)O)cc2N(Cc2ccc(C3CCCCC3)cc2)C1=O (single isomer, unassigned) | 53 µM | – |
| CC1=N[C@H](Cc2ccccc2)C(=O)Nc2cc(C(=O)O)ccc21 | > 200 µM | – |
| CCC(C)[C@@H]1N=C(C)c2ccc(C(=O)OC(C)(C)C)cc2NC1=O (single isomer, unassigned) | > 200 µM | – |
| CC1=N[C@H](Cc2ccccc2)C(=O)N(Cc2ccc(C3CCCCC3)cc2)c2cc(C(=O)O)ccc21 | 72 µM | – |
| CC1=N[C@H](CC(C)C)C(=O)N(CC(=O)O)c2cc(C(=O)O)ccc21 | > 200 µM | – |
| CC1=N[C@H](CC(C)C)C(=O)N(CC(=O)NCCc2ccccc2)c2cc(C(=O)O)ccc21 | 75 µM | – |
| CC1=N[C@@H](CC(C)C)C(=O)Nc2cc(C(=O)OC(C)(C)C)ccc21 | 193 µM | – |
| CC1=N[C@H](CC(C)C)C(=O)Nc2cc(C(=O)O)ccc21 | > 200 µM | – |
| CC1=N[C@H](CC(C)C)C(=O)N(Cc2ccncc2)c2cc(C(=O)O)ccc21 | > 200 µM | – |
| CC1=N[C@@H](CC(C)C)C(=O)N(Cc2ccc(C3CCCCC3)cc2)c2cc(C(=O)O)ccc21 | 27 µM | – |

| SMILES | Ki (Protease) | other results |
| --- | --- | --- |
| CC1=N[C@H](CC(C)C)C(=O)N(Cc2ccc(C(C)(C)C)cc2)c2cc(C(=O)O)ccc21 | 46 µM | – |
| CC1=N[C@H](CC(C)C)C(=O)N(CC(C)C)c2cc(C(=O)O)ccc21 | > 200 µM | – |
| CCCCCCNC(=O)CN1C(=O)[C@@H](CC(C)C)N=C(C)c2ccc(C(=O)OC(C)(C)C)cc21 | > 200 µM | – |
| CC(C)C[C@H]1N=C(c2ccccc2)c2ccc(C(=O)O)cc2N(Cc2ccc(C3CCCCC3)cc2)C1=O | 68 µM | – |
| CCCCCCCCCCNC(=O)CN1C(=O)[C@@H](CC(C)C)N=C(C)c2ccc(C(=O)O)cc21 | 11 µM | Activity (MT4 [1]): Non-toxic; Activity (MT4 [2]): Toxic; inhibition [3]: Active |
| CC1=N[C@H](CC(C)C)C(=O)N(CC(=O)N2CCN(C(=O)OCC3c4ccccc4-c4ccccc43)CC2)c2cc(C(=O)O)ccc21 | 49 µM | – |
| CC1=NCC(=O)N(Cc2ccc(C3CCCCC3)cc2)c2cc(C(=O)OC(C)(C)C)ccc21 | 169 µM | – |
| CC1=NCC(=O)Nc2cc(C(=O)O)ccc21 | 199 µM | – |
| CC1=NCC(=O)Nc2cc(C(=O)OC(C)(C)C)ccc21 | > 200 µM | – |
| CC1=N[C@@H](C)C(=O)N(Cc2ccc(C3CCCCC3)cc2)c2cc(C(=O)O)ccc21 | 56 µM | – |
| CC1=N[C@H](CC(C)C)C(=O)N(Cc2ccc(C3CCCCC3)cc2)c2cc(C(=O)OC(C)(C)C)ccc21 | 65 µM | – |
| CC1=N[C@H](CC(C)C)C(=O)Nc2cc(C(=O)OC(C)(C)C)ccc21 | > 200 µM | – |
| CC1=N[C@H](CC(C)C)C(=O)N(Cc2ccc(-c3ccccc3)cc2)c2cc(C(=O)O)ccc21 | 21 µM | Activity (MT4 [1]): Non-toxic; Activity (MT4 [2]): Toxic; inhibition [3]: Active |
| CC1=N[C@@H](Cc2ccccc2)C(=O)Nc2cc(C(=O)OC(C)(C)C)ccc21 | 64 µM | – |
| CC1=NCC(=O)N(Cc2ccc(C3CCCCC3)cc2)c2cc(C(=O)O)ccc21 | 85 µM | – |
| CC1=N[C@H](CC(C)C)C(=O)N(CC(=O)N2CCN(C(=O)OCc3ccccc3)CC2)c2cc(C(=O)O)ccc21 | 81 µM | – |
| CC1=N[C@H](CC(C)C)C(=O)N(Cc2ccc(C(C)(C)C)cc2)c2cc(C(=O)OC(C)(C)C)ccc21 | 147 µM | – |
| CC1=N[C@@H](C)C(=O)Nc2cc(C(=O)O)ccc21 | > 200 µM | – |
| CC1=N[C@@H](Cc2ccccc2)C(=O)N(Cc2ccc(C3CCCCC3)cc2)c2cc(C(=O)O)ccc21 | 47 µM | – |

| SMILES | Ki (Protease) | other results |
| --- | --- | --- |
| CCCCCCCCCCNC(=O)CN1C(=O)[C@@H](CC(C)C)N=C(C)c2ccc(C(=O)OC(C)(C)C)cc21 | > 200 µM | – |
| CC1=N[C@H](Cc2ccccc2)C(=O)Nc2cc(C(=O)OC(C)(C)C)ccc21 | 88 µM | – |
| CC1=N[C@@H](Cc2ccccc2)C(=O)N(Cc2ccc(C3CCCCC3)cc2)c2cc(C(=O)OC(C)(C)C)ccc21 | 54 µM | – |
| CC1=N[C@H](Cc2ccccc2)C(=O)N(Cc2ccc(C3CCCCC3)cc2)c2cc(C(=O)OC(C)(C)C)ccc21 | 131 µM | – |
| CC1=N[C@@H](C)C(=O)N(Cc2ccc(C3CCCCC3)cc2)c2cc(C(=O)OC(C)(C)C)ccc21 | 88 µM | – |
| CC1=N[C@H](CC(C)C)C(=O)N(Cc2ccccc2)c2cc(C(=O)OC(C)(C)C)ccc21 | > 200 µM | – |
| CC1=N[C@H](CC(C)C)C(=O)N(Cc2ccc(C3CCCCC3)cc2)c2cc(C(=O)O)ccc21 | 19 µM | Activity (MT4 [1]): Non-toxic; Activity (MT4 [2]): Toxic; inhibition [3]: Active |
| CC1=N[C@H](CC(C)C)C(=O)N(Cc2ccc(-c3ccccc3)cc2)c2cc(C(=O)OC(C)(C)C)ccc21 | 62 µM | – |
| CCC(C)[C@@H]1N=C(C)c2ccc(C(=O)O)cc2NC1=O (single isomer, unassigned) | 158 µM | – |
| CC1=N[C@H](CC(C)C)C(=O)N(CC(=O)NCCc2ccccc2)c2cc(C(=O)OC(C)(C)C)ccc21 | 95 µM | – |
| CC(C)C[C@H]1N=C(c2ccccc2)c2ccc(C(=O)OC(C)(C)C)cc2N(Cc2ccc(C3CCCCC3)cc2)C1=O | 88 µM | – |
| CC1=N[C@@H](C)C(=O)Nc2cc(C(=O)OC(C)(C)C)ccc21 | > 200 µM | – |
| CCCCCCCCCCCCCCCCNC(=O)CN1C(=O)[C@@H](CC(C)C)N=C(C)c2ccc(C(=O)O)cc21 | 11 µM | Activity (MT4 [1]): Toxic; Activity (MT4 [2]): Toxic; inhibition [3]: Active |
| CC1=N[C@@H](Cc2ccccc2)C(=O)Nc2cc(C(=O)O)ccc21 | > 200 µM | – |
| CCCCCCCCCCCCCCCCNC(=O)CN1C(=O)[C@@H](CC(C)C)N=C(C)c2ccc(C(=O)OC(C)(C)C)cc21 | 165 µM | – |
| CC1=N[C@H](CC(C)C)C(=O)N(CC(=O)N2CCNCC2)c2cc(C(=O)O)ccc21 | > 200 µM | – |
| CC1=N[C@H](CC(C)C)C(=O)N(Cc2ccccc2)c2cc(C(=O)O)ccc21 | > 200 µM | – |
| CCC(C)[C@@H]1N=C(C)c2ccc(C(=O)OC(C)(C)C)cc2N(Cc2ccc(C3CCCCC3)cc2)C1=O (single isomer, unassigned) | 108 µM | – |
